Compound activity deposited in PubChem by The Scripps Research Institute Molecular Screening Center.
UHRF1 MBD2 ctr: human UHRF1 methylated DNA binding inhibitors. Q96T88. AID 687016. UHRF1 binding to methylated oligo, TR-FRET. inhibition, % at 4.4 µM. 370,000 compounds, 0.75% hits; in the data active means inhibition above about 21%;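 further: UHRF1 SRA domain binding a hemimethylated CpG hairpin DNA probe; 0% = median of test compound wells and 100% = reference inhibitor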
MBD2 inh: blocks human MBD2 binding to methylated DNA; AID 686964; 370,000 compounds, 0.31% hits; inhibition, % at 4.4 µM; TR-FRET, MBD2 binding to methylated oligonucleotide; in the data active means inhibition above about 13%
Target sequence (Q9UBB5 whole entry, looked up): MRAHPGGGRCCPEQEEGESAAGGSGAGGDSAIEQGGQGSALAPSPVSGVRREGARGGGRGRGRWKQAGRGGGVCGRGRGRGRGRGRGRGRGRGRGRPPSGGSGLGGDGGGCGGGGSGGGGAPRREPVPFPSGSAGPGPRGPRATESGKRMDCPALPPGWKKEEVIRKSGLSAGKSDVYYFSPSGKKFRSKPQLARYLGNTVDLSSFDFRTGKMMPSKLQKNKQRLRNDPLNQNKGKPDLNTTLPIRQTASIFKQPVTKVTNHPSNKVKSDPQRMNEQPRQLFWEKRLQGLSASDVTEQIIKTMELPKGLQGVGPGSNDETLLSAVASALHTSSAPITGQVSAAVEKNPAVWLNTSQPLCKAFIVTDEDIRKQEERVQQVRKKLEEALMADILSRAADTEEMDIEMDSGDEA
LEDGF integ inh: blocks HIV-1 LEDGF/p75-dependent DNA integration | AID 743269 | 370,000 compounds, 0.64% hits | TR-FRET IN-LEDGF/p75 DNA integration, Eu/Cy5 | inhibition, % at 3.7 µM;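 active means inhibition above the screen-wide mean plus 3 SD, cut at about 13% in these data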;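 further: signal is the Cy5 over europium emission ratio at 671 and 618 nm; 0% = plate median of compound wells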
Rin1 Abl inh: human Rin1-Abl interaction inhibition | P00519+Q13671 | TR-FRET Rin1/Abl binding, biochemical | inhibition, % at 7.35 µM | 360,000 compounds, 0.4% hits | AID 588664; in the data active means inhibition above about 5%, passing the limit was not always enough
TDP2 absorb: blocks human TDP2 phosphodiesterase activity. AID 720702. inhibition, % at 12.8 µM. recombinant TDP2, T5PNP hydrolysis, p-nitrophenol absorbance 415 nm. 370,000 compounds, 0.34% hits;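 active means inhibition above the mean of all tested compounds plus 3 SD, set per campaign, cut at about 25% in these data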;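 further: 0% = DMSO with enzyme and 100% = buffer with substrate but no TDP2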
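System: recombinant human TDP2 / Amount: 120 nM TDP2 per well / Also added: 5 mM T5PNP chromogenic substrate / Doses: 12.8 µM single point, 1% DMSO / Incubation: 2 h at 37 °C / Detection: p-Nitrophenol epi absorbance / Evaluation: % inhibition relative to enzyme-containing and enzyme-free wells / Repeats: singlicate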
Rin1 Abl conf: Rin1-Abl interaction inhibition confirmation; 1,300 compounds, 49% hits; shares compounds with Rin1 Abl inh; TR-FRET Rin1-Abl binding, purified proteins; inhibition, % at 7.35 µM
GFP quencher: counter-screen for Rin1-Abl inhibitors: GFP fluorescence quenchers | AID 602125 | 1,300 compounds, 8.5% hits | shares compounds with Rin1 Abl inh | inhibition, % at 6.75 µM | inhibitors/quenchers counterscreen;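 further: ABL1-eGFP fusion protein alone without its partner RIN1-SBP; 0% = protein with vehicle and 100% = wells lacking protein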
GFP quench dose: GFP fluorescence interference dose response | AID 602182 | IC50, µM | 230 tested, under 10 active | shares compounds with Rin1 Abl inh | GFP fluorescence interference/quenching counterscreen; call rule not given here;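 further: ABL1-eGFP fusion protein alone without its RIN1 binding partner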
Starred values were filed as active, the others as inactive; . = not tested or not shown. Only some compounds are listed: those with a hit (about 1.9% of all), similar ones and a draw of the others. Unless noted, no stated cut-off is given here; in the data, active means inhibition above about 6.5%; inactive means the rest.

SMILES	UHRF1 MBD2 ctr	MBD2 inh	LEDGF integ inh	Rin1 Abl inh	TDP2 absorb	Rin1 Abl conf	GFP quencher	others
COc1cccc(N(CC(=O)NC2CCCC2)C(=O)CCC(=O)Nc2nccs2)c1	1.3	3.6	-5.2	2.8	-3.8	.	.
CC(=O)NC(c1ccco1)c1cc(Cl)c2cccnc2c1O (configuration not stated)	-4.8	-6.5	-6.5	11.1*	0.6	10.6*	3.3
CCOC(=O)c1csc(NC(=O)C2CCCN(S(=O)(=O)c3ccc(Br)s3)C2)n1 (configuration not stated)	-0.8	-0.7	4.4	.	3.6	.	.
COc1ccc(C)cc1NC(=O)CN(C)C1CCCCC1	-0.3	3.2	3.6	15.0*	13.9	-0.8	-1.0
Cc1cccc(N2C(=O)CC(Sc3ncn[nH]3)C2=O)c1 (configuration not stated)	-1.6	-1.6	-3.0	2.3	4.8	.	.
CN(C)c1cccc(CNC(=O)c2ccc3nc([C@@H]4O[C@H](CO)[C@H](O)[C@H](O)[C@H]4O)[nH]c3c2)c1	81.0*	0.7	-1.2	13.6*	5.1	-1.2	-0.6
CC(COc1ccc(C#N)cc1)CN1CCC(C(O)(c2ccccc2)c2ccccc2)CC1 (configuration not stated)	-1.1	1.6	-1.6	.	6.1	.	.
COc1ccc(OCC(=O)Nc2ccc(S(=O)(=O)N3CCN(C)CC3)cc2)cc1	2.1	-2.4	-3.3	4.0	-7.2	.	.
Cc1ccc2c(c1)-c1c(cnn1CC(=O)NCCc1ccc(O)cc1)CO2	-1.5	4.9	-0.9	.	4.0	.	.
COC(=O)[C@H](C(C)C)N(CCCc1cn(CC2CCCCC2)nn1)S(=O)(=O)c1ccccc1Br	-0.6	0.9	-3.2	.	7.7	.	.
COC(=O)C1=C(C)N(C)C(=O)NC1c1cc2c(cc1[N+](=O)[O-])OCO2 (configuration not stated)	4.3	-4.3	4.9	15.4*	8.1	11.1*	1.8
CC(C)(C)c1ccc(-c2c(C(=O)O)c(C(=O)O)c3n2CSC3)cc1	1.0	0.1	7.7	2.4	-2.2	.	.
COc1cc(/C=C(\C#N)C(=O)N2CCOCC2)ccc1OCc1ccccc1	3.4	5.2	-4.8	-0.5	0.5	.	.
COc1cc2c(cc1OC)CN(C(=O)CCOc1ccccc1)CC2	-0.9	2.9	1.4	-1.4	9.3	.	.
COc1ccc(NC(=O)CN(C)C(=O)c2ccc3c(c2)CC(c2ccccc2)OC3=O)cc1 (configuration not stated)	10.5	11.9	0.9	8.1*	-0.1	-2.0	-0.1
CCN(CC)c1cc(-c2ccccc2)ncn1	4.2	1.9	-6.9	7.6*	-7.8	1.3	-0.8
C#CCN1CC(N(C)CCO)CS1(=O)=O (configuration not stated)	10.7	-4.4	-1.6	.	-5.5	.	.
CC1(C2CC2)NC(=O)N(CC(=O)N2CCN(c3cccc(C(F)(F)F)c3)CC2)C1=O (configuration not stated)	4.7	-2.0	1.4	8.6*	7.4	-2.1	1.2
O=C(NC1CCCCC1)c1cccnc1C(=O)O	1.5	-4.2	2.1	5.9*	-10.0	1.8	0.0
CC1=NN(c2ccccc2)C(=O)/C1=C\C=C\c1ccccc1	-6.9	0.3	2.4	-2.0	1.9	.	.
CN(C)c1ccc(C=c2c3cc([N+](=O)[O-])ccc3n3c2cc(-c2ccccc2)[n+]3C)cc1	14.6	3.2	-4.3	37.1*	-5.8	3.8	35.0*
Cc1ccc(Oc2nnc(-c3cccs3)c3ccccc23)cc1C	-2.3	-4.3	-0.2	6.0*	6.3	2.0	-0.5
COc1ccc(NC(=O)Nc2cc(C)ccc2OC)cc1	5.1	4.0	-0.9	5.9*	-10.0	-1.4	-2.1
O=C(c1ccc(OC2CCN(C/C=C/c3ccccc3)CC2)cc1)N1CCCCC1	0.3	2.5	8.6	6.3*	2.0	-0.1	0.1
CCCCn1c(NS(=O)(=O)c2ccc(C)cc2)c(S(=O)(=O)c2ccccc2)c2nc3ccccc3nc21	9.8	-4.9	11.6	9.6*	58.0*	-3.2	-1.2
SMILES	UHRF1 MBD2 ctr	MBD2 inh	LEDGF integ inh	Rin1 Abl inh	TDP2 absorb	Rin1 Abl conf	GFP quencher	others
CCOc1ccccc1N(C(=O)c1snc(C(N)=O)c1N)C(C(=O)NCc1ccccc1)c1ccc(O)cc1 (configuration not stated)	-0.9	-0.5	-4.1	14.6*	-6.2	26.5*	1.2	GFP quench dose=>67.5
Cc1ccc(C(=O)NC2CCC(C)CC2)s1 (configuration not stated)	-1.7	-3.2	-3.2	2.5	10.9	.	.
O=C(CC1SCCNC1=O)Nc1cc(Cl)cc(Cl)c1 (configuration not stated)	3.2	-0.9	1.4	11.2*	-14.5	17.4*	-0.2	GFP quench dose=>67.5
COc1ccc(C(=O)CC(C#N)c2ccc3c(c2)OCO3)cc1OC (configuration not stated)	2.0	-4.4	4.1	11.0*	-2.0	-2.7	-0.2
COc1ccc(NC(=O)Cn2c(=O)n(CC3CCCO3)c(=O)c3cc(OC)c(OC)cc32)cc1OC (configuration not stated)	3.2	3.4	-4.3	9.9*	7.5	8.8*	-0.3
O=C1c2cccnc2-c2ncccc21	-1.0	2.0	1.1	-8.0	-8.6	.	.
CC1(C)Cc2nc3nc(SCC(=O)NCCc4ccccc4)n(-c4ccccc4)c(=O)c3cc2CO1	0.7	0.1	-1.8	8.2*	-3.3	6.0	2.3
CCOC(=O)c1ccc(NC(=O)CSc2nc3cccnc3n2C)cc1	3.6	3.2	3.3	9.9*	-12.6	5.9	-0.8
CC(C)CNC(=O)OCc1cn(Cc2ccc(F)c(F)c2)nn1	-0.7	2.8	3.5	.	6.3	.	.
FC(F)(F)Oc1cccc(Cn2ccc3ccc(-c4ccc5ccn(Cc6cccc(OC(F)(F)F)c6)c5c4)cc32)c1	-5.0	-1.3	7.0	.	0.4	.	.
CCCc1cc(CN2CCOCC2)c(O)c(CN2CCOCC2)c1O	-5.0	-5.2	-6.2	0.1	0.7	.	.
COC[C@H]1CCCN1c1cccc2c1S(=O)(=O)N1CC[C@@H](C1)O2	1.6	0.3	-2.6	.	-1.1	.	.
CC(=O)NCC1(c2ccccc2)CCN(CCCC(=O)c2ccc(F)cc2)CC1	1.1	-0.9	1.5	14.3*	0.1	14.8*	-1.1
Cc1ccc(NC(=O)C2CCN(S(=O)(=O)c3cnc[nH]3)CC2)cc1C	-0.4	3.1	1.1	1.6	4.4	.	.
O=C(CSc1ccccc1)N1CCC(Oc2cccnc2)CC1	-2.9	1.8	2.1	.	1.5	.	.
CC(=O)NC(c1cccc([N+](=O)[O-])c1)c1ccc2cccnc2c1O (configuration not stated)	-11.0	-1.5	-2.9	3.7	-25.9	.	.
O=C(COCc1ccccc1)N1CCC(Oc2cccnc2)CC1	0.3	-0.4	-0.7	.	2.4	.	.
COC(=O)C1CCN(C(=O)COC(=O)Cc2c[nH]c3ccccc23)CC1	-0.1	-0.5	-1.1	5.2*	4.4	-0.2	-3.9
COc1cnc(-c2ccccn2)nc1Oc1ccc(Cl)cc1	-1.2	-2.7	7.3	6.8*	6.7	5.8	1.2
